Data taken from ChEMBL document CHEMBL1126201, “Synthesis, characterization, and biological evaluation of a novel class of N-(arylethyl)-N-alkyl-2-(1-pyrrolidinyl)ethylamines: structural requirements and binding affinity at the sigma receptor” (J Med Chem, 1992).

Key:
[1] = target: Kappa-type opioid receptor (Cavia porcellus, UniProt P41144); experiment: Ability to displace [3H]bremazocine from opioid receptor kappa in guinea pig brain membranes; No inhibition; type: cell membranes
Summary of the method: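 Kappa sites labeled with 2 nM [3H]bremazocine on guinea pig brain P2 membranes (500 µg protein) in 10 mM Tris-HCl pH 7.4, 0.5 mL, with 100 nM DAGO and 100 nM DSTLE to mask mu/delta; 90 min at 25 °C. Terminated by ice-cold buffer and glass-fiber filtration. Screened at 100, 1000 and 10,000 nM; duplicates.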

[2] = target: Glutamate [NMDA] receptor; experiment: Ability to displace [3H]TCP from PCP receptor in guinea pig membranes; type: cell membranes, Cavia porcellus
Summary of the method: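 Guinea pig brain (minus cerebella) crude P2 membranes, 500 µg protein, incubated with 5 nM [3H]TCP in 5 mM Tris-HCl pH 7.4 for 60 min at 4 °C. Filtered on polyethylenimine-soaked glass-fiber filters; nonspecific binding defined with 10 µM cyclazocine. […] Duplicates, 2–3 experiments; IC50 converted to Ki by Cheng-Prusoff (Kd 25 nM).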

D(2) dopamine receptor = D(2) dopamine receptor (Rattus norvegicus, UniProt P61169); experiment: Ability to displace [3H]sulpiride from dopamine receptor D2 in rat brain; type: tissue-based
Summary of the method: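 Rat (male Sprague-Dawley) brain P2 membranes, 500 µg protein, with 5 nM [3H]-(-)-sulpiride in 50 mM Tris-HCl pH 7.7 + 120 mM NaCl, 60 min at 25 °C; haloperidol 1 µM for nonspecific binding; filtration, two washes.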

[3] = test system: Glutamate [NMDA] receptor; experiment: Ability to displace [3H]TCP from PCP receptor in guinea pig membranes; No inhibition; type: cell membranes, Cavia porcellus
Summary of the method: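 Guinea pig brain crude P2 membranes (500 µg protein) incubated with 5 nM [3H]TCP in 5 mM Tris-HCl pH 7.4, 0.5 mL, 60 min at 4 °C; stopped by ice-cold buffer and filtration through polyethylenimine-soaked (0.3%) glass-fiber filters, washed twice. Nonspecific binding with 10 µM cyclazocine. Screened at 100, 1000 and 10,000 nM; duplicates.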

Chain of Kappa-type opioid receptor (P41144 whole entry): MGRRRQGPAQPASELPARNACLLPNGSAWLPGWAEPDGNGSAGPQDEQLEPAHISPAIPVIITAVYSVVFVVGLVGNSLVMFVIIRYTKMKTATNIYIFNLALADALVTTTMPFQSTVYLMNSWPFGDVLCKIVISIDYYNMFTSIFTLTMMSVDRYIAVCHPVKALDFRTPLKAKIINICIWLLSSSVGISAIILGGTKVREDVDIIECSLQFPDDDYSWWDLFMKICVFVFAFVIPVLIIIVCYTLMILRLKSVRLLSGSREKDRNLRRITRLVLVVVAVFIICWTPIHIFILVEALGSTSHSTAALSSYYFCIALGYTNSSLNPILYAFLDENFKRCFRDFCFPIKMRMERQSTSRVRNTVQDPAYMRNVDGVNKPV
Chain of D(2) dopamine receptor (P61169 whole entry): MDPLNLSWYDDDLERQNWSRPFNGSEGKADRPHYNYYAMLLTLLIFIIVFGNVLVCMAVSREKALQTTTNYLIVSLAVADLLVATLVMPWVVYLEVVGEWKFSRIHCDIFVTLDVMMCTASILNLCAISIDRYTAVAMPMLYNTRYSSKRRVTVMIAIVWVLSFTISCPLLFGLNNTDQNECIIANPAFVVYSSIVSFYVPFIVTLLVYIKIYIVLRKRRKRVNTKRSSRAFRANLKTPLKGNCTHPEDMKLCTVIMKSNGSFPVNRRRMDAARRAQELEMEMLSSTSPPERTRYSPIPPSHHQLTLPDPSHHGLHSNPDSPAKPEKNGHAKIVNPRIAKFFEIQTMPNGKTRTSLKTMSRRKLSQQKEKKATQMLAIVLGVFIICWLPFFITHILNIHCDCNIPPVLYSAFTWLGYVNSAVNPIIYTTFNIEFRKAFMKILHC

| Ki [1] | Ki (D(2) dopamine receptor) [µM] | Ki [3] | SMILES | Ki [2] [µM] |
| --- | --- | --- | --- | --- |
| Not Active | 1.11 | Not Active | CN(CCc1ccc(Cl)c(Cl)c1)CCN1CCCC1 |  |
| Not Active | 6.75 |  | CN(CCc1ccc(Cl)c(Cl)c1)CCN1CCCCCC1 | 6.94 |
| Not Active | 1.21 | Not Active | CN(CCc1ccc(Cl)c(Cl)c1)CCN1CCCCC1 |  |

More lines, now with the values behind:

| SMILES | Ki [1] | Ki (D(2) dopamine receptor) [µM] | Ki [3] | Ki [2] [µM] |
| --- | --- | --- | --- | --- |
| C[C@@H](CN1CCCC1)N(C)CCc1ccc(Cl)c(Cl)c1 | Not Active | 11.2 |  | 3.04 |
| CCN(CCc1ccc(Cl)c(Cl)c1)CCN1CCCC1 | Not Active | 1.66 | Not Active |  |
| CN(CCc1cccc(Cl)c1)CCN1CCCC1 | Not Active | 6.5 | Not Active |  |
| CN(CCN1CCCC1)Cc1ccc(Cl)c(Cl)c1 | Not Active | 1.3 | Not Active |  |
| CCN(CC)CCN(C)CCc1ccc(Cl)c(Cl)c1 | Not Active | 3.01 | Not Active |  |
